Drawing on ChEMBL document CHEMBL4393735, “Molecular modelling, synthesis, and biological evaluations of a 3,5-disubstituted isoxazole fatty acid analogue as a PPARα-selective agonist” (Bioorg Med Chem, 2019), this text covers Activity for one compound.

Activity calls are given as the source filed them.

One data set relates to COS-1. Nature of the data set: Cytotoxicity against African green monkey COS1 cells assessed as reduction in cell viability at 10^-3 M by XTT based assay relative to control. To be noted: chlorocebus aethiops, cos-1, 1000 µM. The gist of the method:
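COS-1 cells were treated across the same concentration series as the GAL4 dose-response runs. Cytotoxicity was measured as LDH released into medium (absorbance 492/750 nm) and by XTT viability assay (absorbance 450/690 nm). Results expressed relative to control.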

Another data set has as its system SGBS. The data set is described as follows: Upregulation of FABP4 gene expression in human preadipocyte derived from Simpson-Golabi-Behmel syndrome (SGBS) patient at 25 uM measured for 12 days by qRT-PCR analysis. It is filed as functional, cell-based. The gist of the method:
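SGBS cells were differentiated with serum-free induction medium containing 25 μM test agent, 2 μM rosiglitazone or 0.1% DMSO from day 0. IBMX and dexamethasone were removed on day 4 and medium was renewed on day 8. RNA was taken on days 0, 4, 8 and 12 for qPCR, normalized to TBP and to day 0. At least three biological replicates in duplicate, two-way ANOVA with Bonferroni.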

Data set [1] deals with T1, Peroxisome proliferator-activated receptor alpha (Homo sapiens) (UniProt Q07869).
T1 sequence (whole entry): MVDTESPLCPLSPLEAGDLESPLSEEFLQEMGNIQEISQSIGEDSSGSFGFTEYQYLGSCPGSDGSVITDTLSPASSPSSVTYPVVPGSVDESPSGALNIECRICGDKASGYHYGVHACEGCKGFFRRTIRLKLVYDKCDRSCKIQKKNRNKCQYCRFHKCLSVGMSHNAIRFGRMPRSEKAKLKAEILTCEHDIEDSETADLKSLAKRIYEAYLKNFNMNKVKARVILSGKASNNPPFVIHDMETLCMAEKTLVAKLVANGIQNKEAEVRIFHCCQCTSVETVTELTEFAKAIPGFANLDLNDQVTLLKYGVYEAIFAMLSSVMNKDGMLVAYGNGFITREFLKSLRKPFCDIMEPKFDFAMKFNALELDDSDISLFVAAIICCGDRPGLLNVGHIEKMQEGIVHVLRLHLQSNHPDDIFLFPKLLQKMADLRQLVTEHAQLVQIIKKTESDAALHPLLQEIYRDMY
The data set is described as follows: Agonist activity at PPARalpha in human Huh7 cells assessed as SREBF1 mRNA expression at 50 uM measured after 18 hrs by qRT-PCR analysis. In kind it is cell-based. The gist of the method: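 Treatment for 18 h at 50 μM (or 1 μM for the 1 μM agents), DMSO vehicle. Harvested for qPCR. mRNA normalized to TBP by the comparative threshold method, expressed relative to DMSO control. Two biological replicates run in duplicate, mean ± SEM. Primary hepatocytes came from male C57BL/6N mice aged 7–8 weeks, isolated by portal-vein perfusion and digestion, seeded on collagen I and used on day 2. HuH-7 cells were kept in DMEM with 10% FBS and ITS.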

Data set [2] deals with T2, Peroxisome proliferator-activated receptor gamma (Homo sapiens) (UniProt P37231).
T2 sequence (whole entry): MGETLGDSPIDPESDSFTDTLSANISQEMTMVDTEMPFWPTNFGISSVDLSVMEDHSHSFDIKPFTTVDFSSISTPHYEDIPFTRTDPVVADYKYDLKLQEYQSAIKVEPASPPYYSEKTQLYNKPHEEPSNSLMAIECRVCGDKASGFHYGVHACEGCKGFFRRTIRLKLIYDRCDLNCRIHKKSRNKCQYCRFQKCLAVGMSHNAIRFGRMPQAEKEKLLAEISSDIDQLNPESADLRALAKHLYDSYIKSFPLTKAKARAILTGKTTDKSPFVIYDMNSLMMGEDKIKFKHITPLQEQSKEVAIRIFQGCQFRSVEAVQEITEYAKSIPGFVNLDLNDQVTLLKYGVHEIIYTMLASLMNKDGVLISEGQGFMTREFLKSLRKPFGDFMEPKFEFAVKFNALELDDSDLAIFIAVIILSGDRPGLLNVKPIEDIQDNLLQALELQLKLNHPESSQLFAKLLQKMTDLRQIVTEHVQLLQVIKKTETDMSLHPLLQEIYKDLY
Nature of the data set: Inverse agonist activity at full length human FLAG-tagged GAL4-DBD fused PPARgamma LBD (205 to 505 residues) expressed in COS1 cells assessed as inhibition of rosiglitazone binding measured after 18 hrs by dual luciferase reporter gene assay. It is filed as cell-based. The gist of the method:
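COS-1 cells carried GAL4-DBD–PPARγ-LBD with a UAS-luciferase reporter and Renilla control. Cells were titrated with increasing test compound in the presence of 1.0 μM rosiglitazone for 18 h in 0.1% DMSO. Firefly/Renilla ratio, normalized to GAL4-only activity.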

The target in data set [3] is T3, Retinoic acid receptor RXR-alpha (Homo sapiens) (UniProt P19793).
T3 sequence (whole entry): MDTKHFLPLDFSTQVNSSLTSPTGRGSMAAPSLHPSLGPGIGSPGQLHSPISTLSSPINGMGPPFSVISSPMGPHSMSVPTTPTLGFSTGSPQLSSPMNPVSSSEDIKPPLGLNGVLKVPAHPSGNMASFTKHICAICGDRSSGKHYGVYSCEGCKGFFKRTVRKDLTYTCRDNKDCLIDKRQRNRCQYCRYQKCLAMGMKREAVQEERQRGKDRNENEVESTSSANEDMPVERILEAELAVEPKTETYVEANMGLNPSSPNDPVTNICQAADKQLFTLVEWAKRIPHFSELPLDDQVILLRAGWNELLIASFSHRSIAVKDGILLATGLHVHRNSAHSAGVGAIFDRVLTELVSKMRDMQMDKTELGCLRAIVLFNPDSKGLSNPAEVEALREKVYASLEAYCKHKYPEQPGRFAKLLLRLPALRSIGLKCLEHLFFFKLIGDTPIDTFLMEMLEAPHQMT
Nature of the data set: Agonist activity at full length human FLAG-tagged GAL4-DBD fused RXRalpha LBD (202 to 462 residues) expressed in COS1 cells at 25 to 50 uM measured after 18 hrs by dual luciferase reporter gene assay. It is filed as cell-based. The essentials: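 COS-1 cells were transfected using Lipofectamine 2000 with GAL4-DBD–human NR-LBD plasmid, a 5×UAS-SV40 firefly luciferase reporter and pRL-CMV. After 6 h, cells were treated with 0, 25 or 50 μM in 0.1% DMSO (final) for 18 h. Firefly signal was normalized to Renilla, then to DMSO control and GAL4-only. Three biological replicates in quadruplicate, mean ± SEM, two-way ANOVA with Bonferroni.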

For `CCCCCCCc1cc(CCCCCC(=O)O)no1`, the Activity in the data set on COS-1 came to 40%. Moreover, in the data set on SGBS, the result was Active. In addition, the result in data set [1], in data set [2] and in data set [3] was inactive.
